Experimental data from different studies.
Target: Tyrosine-protein kinase receptor UFO (AXL, Homo sapiens, UniProt P30530)
One construct used (P30530 26-894): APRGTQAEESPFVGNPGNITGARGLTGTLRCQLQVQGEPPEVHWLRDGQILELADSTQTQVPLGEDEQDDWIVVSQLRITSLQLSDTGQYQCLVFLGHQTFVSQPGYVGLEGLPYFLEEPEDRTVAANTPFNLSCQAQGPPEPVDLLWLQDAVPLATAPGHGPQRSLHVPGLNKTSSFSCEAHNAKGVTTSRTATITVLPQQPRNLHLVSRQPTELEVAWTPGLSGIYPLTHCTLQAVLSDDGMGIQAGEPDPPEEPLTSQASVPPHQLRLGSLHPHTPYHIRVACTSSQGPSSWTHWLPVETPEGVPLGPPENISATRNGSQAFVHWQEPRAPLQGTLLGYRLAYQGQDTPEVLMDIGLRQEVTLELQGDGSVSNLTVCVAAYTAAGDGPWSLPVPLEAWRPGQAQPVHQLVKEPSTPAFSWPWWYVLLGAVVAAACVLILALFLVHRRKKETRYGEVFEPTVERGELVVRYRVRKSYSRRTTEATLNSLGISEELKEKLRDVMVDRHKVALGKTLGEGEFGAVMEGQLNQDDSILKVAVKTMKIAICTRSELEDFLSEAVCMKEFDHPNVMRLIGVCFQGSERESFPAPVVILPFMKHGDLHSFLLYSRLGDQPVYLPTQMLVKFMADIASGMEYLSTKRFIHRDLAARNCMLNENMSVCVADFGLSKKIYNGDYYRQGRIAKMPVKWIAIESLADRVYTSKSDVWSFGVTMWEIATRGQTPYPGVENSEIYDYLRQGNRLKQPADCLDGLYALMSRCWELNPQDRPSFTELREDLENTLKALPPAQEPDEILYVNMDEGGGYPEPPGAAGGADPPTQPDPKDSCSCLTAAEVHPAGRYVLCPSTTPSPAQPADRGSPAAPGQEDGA

The inhibition of `CC#CC(=O)N1CCC[C@H]1c1nc(-c2ccc(C(=O)Nc3ccccn3)cc2)c2c(N)nccn12` is reported as 5% (enzyme activity; inhibitor; 1 µM).
With `N#Cc1ccc(NC(=O)Nc2ccccc2)cc1` the remaining binding was 100% (cell-free assay; competition with immobilised ligand; 25 µM).
For `CCCCC(=O)Nc1ccc(-c2ccc3ncn(CCC)c(=O)c3c2)cn1`, the remaining binding was 95% (binding; competition with immobilised ligand; 0.5 µM).
For `CNC(=O)c1ccccc1Nc1nc(Nc2ccc(CO)nc2)ncc1Cl`, the remaining activity was 2.06% (enzyme activity; inhibitor; 1 µM).
With `C1=C/COCc2cc(ccc2OCCN2CCCC2)Nc2nccc(n2)-c2cccc(c2)COC/1` the remaining binding was 38% (binding; 0.1 µM).
The inhibition of `CO[C@@H]1[C@H](N(C)C(=O)c2ccccc2)C[C@H]2O[C@]1(C)n1c3ccccc3c3c4c(c5c6ccccc6n2c5c31)C(=O)NC4` is reported as 92% (enzyme activity; inhibitor; 1 µM).
For `CNS(=O)(=O)c1ccc(Nc2ncc(C(F)(F)F)c(N3CCC[C@](C)(O)C3)n2)c(C)c1`, the remaining binding was 70% (binding; competition with immobilised ligand; 1 µM).
With `COc1ccc2oc(-c3ccc4nc(N)oc4c3)c/c(=N\c3ccccc3NC(=O)CCN)c2c1` the remaining binding was 96% (binding; 1 µM).
`CNC(=O)c1ccccc1Nc1nc(Nc2ccc(CO)cc2)ncc1Cl` gave a remaining activity of 1.13% (enzyme activity; inhibitor; 1 µM).
`COc1ccc2[nH]c3c4[nH]c5ccc(OC)cc5c4c4c(c3c2c1)C(=O)NC4=O` has a remaining binding of 30% (binding; competition with immobilised ligand; 1 µM).
`CS(=O)(=O)c1ccccc1Nc1nc(Nc2ccnc(CO)c2)ncc1Cl` gave a remaining activity of 4.41% (enzyme activity; inhibitor; 1 µM).
With `Cc1ccc(NC(=O)c2ccnc(C(F)(F)F)c2)cc1-c1cc(OCCO)nc(N2CCOCC2)c1` the remaining binding was 90% (binding; competition with immobilised ligand; 1 µM).
The remaining activity of `CS(=O)(=NC#N)c1ccccc1Nc1nc(Nc2ccc(CO)nc2)ncc1Cl` (centres unmarked) is reported as 14.9% (enzyme activity; inhibitor; 1 µM).
With `C[C@]1(O)CCCN(c2nc(Nc3ccc(S(=O)(=O)N[C@H]4CC[C@H](CN5CCN(c6ccc(C7CCC(=O)NC7=O)cc6F)CC5)CC4)cc3F)ncc2C(F)(F)F)C1` (some centres unmarked) the remaining binding was 40% (binding; competition with immobilised ligand; 1 µM).
